Compound activity: PubChem, Broad Institute
SIRT5 inh: SIRT5 desuccinylase inhibitors, primary screen, biochemical, fluorescence imaging, single point, set 5; AID 652115, 2013; 1.1% of 330,000 active; Purified SirT5, succinyl-peptide AMC, trypsin-coupled fluorescence; inhibition, % at 15 µM; in the data active means inhibition above about 15%; inconclusive means no clear call, values can overlap the other calls
Target sequence (Q9NXA8 whole entry, looked up): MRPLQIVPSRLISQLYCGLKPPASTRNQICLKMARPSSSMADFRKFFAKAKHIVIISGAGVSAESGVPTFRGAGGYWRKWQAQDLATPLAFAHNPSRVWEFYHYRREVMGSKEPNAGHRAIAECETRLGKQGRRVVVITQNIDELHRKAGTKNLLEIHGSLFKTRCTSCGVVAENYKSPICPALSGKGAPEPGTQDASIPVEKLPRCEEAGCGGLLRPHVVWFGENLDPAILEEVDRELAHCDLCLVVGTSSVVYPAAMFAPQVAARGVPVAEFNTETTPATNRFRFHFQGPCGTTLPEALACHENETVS
PGC1a acetyl inh: inhibitors of PGC1a acetylation signal, primary screen, cell-based, U2OS, AlphaScreen, inhibitor mode; 0.17% of 350,000 active; inhibition, % at 15.6 µM; AlphaScreen anti-acetyl-lysine; with virally co-expressed GCN5 acetyltransferase;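 active means every replicate shows inhibition of at least 40%; inconclusive means mean inhibition at least 40% but some replicate below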
Statin myotox sup: suppressors of statin myotoxicity in C2C12 myotubes, primary screen, cell-based, single point, plate reader; C2C12 myotubes + simvastatin, ATP luminescence, 48 h; scaled: DMSO 0, geranylgeraniol control 100; 0.78% of 330,000 active; rescue of ATP level, % at 7.49 µM;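 active means mean ATP rescue above about 67%, or every replicate alone reaching that limit, limit read from the data, passing the limit was not always enough; inconclusive means no clear call, values can overlap the other calls; inactive means mean under the limit and some replicate under it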;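 further: myotubes were challenged with 10 µM simvastatin during compound exposure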
DENV2 CPE rescue: inhibitors of DENV2 cytopathic effect, primary screen, cell-based, plate reader, single concentration | DENV2-infected cells, cytopathic effect rescue | CPE inhibition, % at 9.99 µM | 1.7% of 350,000 active | AID 651640, 2012; in the data active means CPE inhibition above about 20%, passing the limit was not always enough; inconclusive means no clear call, values can overlap the other calls; tested in BHK-21 cells
S100A4 inh HTS: inhibitors of S100A4-myosin IIA peptide binding, primary screen, biochemical, fluorescence polarization, TAMRA-MyoIIA peptide; Protein S100-A4 (Homo sapiens), P26447; inhibition, % at 10.7 µM; 0.14% of 360,000 active; AID 652163, 2013;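 active means mean inhibition of at least 70% across replicates, with every replicate also reaching that level; inconclusive means mean inhibition reaches 70% but some replicates fall short; inactive means mean inhibition below 70%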
Target sequence (P26447 whole entry, looked up): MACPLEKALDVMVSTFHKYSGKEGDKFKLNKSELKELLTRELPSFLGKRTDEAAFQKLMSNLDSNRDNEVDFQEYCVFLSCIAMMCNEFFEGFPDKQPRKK
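Test system: S100A4 monomer protein; Medium: HEPES pH 7.2 with CaCl2, KCl, NaCl, DTT, Triton; Probe or stimulus: TAMRA-labelled myosin IIA heavy-chain peptide probe, 5 nM; Doses: one dose per compound; Times: polarization read 5 min after assay mix addition, stable 5–60 min; Benchmarks: neutral control DMSO, positive control TFP.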
Each line names hits and unclear results; the compound was inactive in the other large screens. Compounds with a hit are over-represented: about 2.9% of the library has one in this group of screens.

CS(=O)(=O)N1[C@@H](C#N)[C@@H](c2ccc(C#Cc3cccc(F)c3)cc2)[C@@H]1CO	none
COCc1cn(CC[C@H]2CC[C@@H](NC(=O)CCN3CCCCC3)[C@@H](CO)O2)nn1	none
CN1[C@@H](CO)[C@@H]2c3ccccc3N(C(=O)Nc3cc(F)ccc3F)C[C@@H]21	DENV2 CPE rescue inconclusive
O=C(C[C@H]1CC[C@@H]2NC[C@@H](O)COC[C@H]2O1)NCCN1CCCCC1	none (no result: SIRT5 inh, S100A4 inh HTS)
CN(CC(=O)Nc1cccc(F)c1)C(=O)c1ccccc1CCc1ccccc1	DENV2 CPE rescue 69 (no result: PGC1a acetyl inh)
CO[C@H]1CN(C)C(=O)c2cc(NC(=O)Nc3cc(Cl)cc(Cl)c3)ccc2OC[C@@H](C)NC[C@H]1C	SIRT5 inh 103 (no result: DENV2 CPE rescue, S100A4 inh HTS)
CCC/C(=C1/c2ccccc2C(=O)N1c1ccccc1)c1ccc(C=O)o1	none (no result: SIRT5 inh, PGC1a acetyl inh, Statin myotox sup)
O=C(Nc1ccc2c(c1)OCO2)c1cc(C2CC2)on1	DENV2 CPE rescue inconclusive (no result: PGC1a acetyl inh)
C[C@@H]1CN([C@H](C)CO)C(=O)c2cccc(N(C)C)c2O[C@@H]1CN(C)Cc1ccncc1	none
CCC(=O)Nc1ccc2c(c1)OC[C@H](C)N(Cc1cccnc1)C[C@@H](C)[C@@H](OC)CN(C)C2=O	none
C[C@@H]1CCCCO[C@H](CN(C)C(=O)Cc2ccccc2)[C@H](C)CN([C@H](C)CO)C(=O)c2cc(NS(=O)(=O)c3ccccc3)ccc2O1	SIRT5 inh 16 (no result: Statin myotox sup)
CN(C)c1ccc(CNc2nc3ccccc3n2C)cc1	none (no result: SIRT5 inh)
O=C(CN1CCOCC1)N[C@H]1CC[C@@H](CCNC(=O)Nc2cc(F)ccc2F)O[C@@H]1CO	none
C[C@@H]1CN([C@@H](C)CO)C(=O)c2cc(NC(=O)Nc3ccc(F)cc3)ccc2O[C@H]1CN(C)C	DENV2 CPE rescue 26.6
COCCNC(=O)C[C@@H]1CC[C@H]2[C@@H](COC[C@@H](O)CN2Cc2cccc(-c3ccncc3)c2)O1	none
O=C(C[C@H]1C=C[C@@H](NC(=O)c2ccncc2)[C@H](CO)O1)Nc1ccc(-c2ccccc2)cc1	none
C[C@@H]1CN([C@H](C)CO)C(=O)c2cccc(NC(=O)c3ccc(-c4nccs4)cc3)c2O[C@@H]1CN(C)S(=O)(=O)c1ccc(Cl)cc1	none
CCC(=O)N(C)C[C@H]1Oc2ncc(C#Cc3ccccc3)cc2C(=O)N([C@@H](C)CO)C[C@H]1C	none
CN1CCN(c2nc3c(c(=O)n(C)c(=O)n3C)n2Cc2cccc3ccccc23)CC1	Statin myotox sup 115.6 (no result: SIRT5 inh, DENV2 CPE rescue, S100A4 inh HTS)
Cc1cn(CC(=O)NCCCN2CCCC2=O)c(=O)[nH]c1=O	DENV2 CPE rescue inconclusive (no result: PGC1a acetyl inh)
COc1cc(-c2c(-c3ccc4c(c3)OCO4)noc2-c2ccsc2)ccc1F	SIRT5 inh 17
O=C(COc1ccc(Cl)cc1)NCCCn1ccnc1	Statin myotox sup 71.5 (no result: SIRT5 inh, DENV2 CPE rescue, S100A4 inh HTS)
COc1ccc(CNC(=O)C2CCCN(S(=O)(=O)c3ccc4c(c3)CCCN4C(C)=O)C2)cc1 (stereo unspecified)	Statin myotox sup 119.6
CS(=O)(=O)N1[C@@H]2c3ccc(-c4ccc(F)cc4)c(=O)n3C[C@H]1[C@H](CO)[C@H]2C(=O)NCC1CC1	DENV2 CPE rescue 121.2
C[C@H](O)C#Cc1cnc2c(c1)C(=O)N([C@H](C)CO)C[C@H](C)[C@H](CN(C)C(=O)c1ccccc1F)O2	none
CO[C@H]1CN(C)C(=O)c2cc(NC(=O)C3CCOCC3)ccc2OC[C@@H](C)N(Cc2cccnc2)C[C@H]1C	none
COc1cc2c(cc1OC)C(C)N(C(=O)c1ccc(C)o1)CC2 (stereo unspecified)	SIRT5 inh 22 (no result: PGC1a acetyl inh)
COc1ccc2c3c(n(C)c2c1)[C@H](CO)N(C(=O)Cc1ccccn1)CC31CCN(CC2CCOCC2)CC1	none (no result: SIRT5 inh, Statin myotox sup, S100A4 inh HTS)
Cc1noc(C)c1NC(=O)Nc1cccc2c1O[C@@H](CN(C)Cc1ccc(-c3ccccc3)cc1)[C@@H](C)CN([C@H](C)CO)C2=O	DENV2 CPE rescue inconclusive
C[C@@H]1CCCCO[C@H](CN(C)C(=O)CCCN(C)C)[C@H](C)CN([C@H](C)CO)C(=O)c2cc(NC(=O)c3ccccc3)ccc2O1	none
O=C1C=CC(=O)N1Cc1ccccn1	SIRT5 inh 21
COc1ccc(S(=O)(=O)N(C)C[C@@H]2OCCCC[C@H](C)Oc3ccc(NC(=O)Nc4ccc(F)cc4)cc3C(=O)N([C@H](C)CO)C[C@@H]2C)cc1	none
CC[C@]12c3[nH]c4ccccc4c3CCN1C(=O)C(CC(=O)NCCC1=CCCCC1)C[C@@H]2C(=O)N1CCN(C(=O)C2CC2)CC1 (stereo partly specified)	DENV2 CPE rescue 54.5
CCN1CCN(C(c2cccs2)C(C)NC(=S)Nc2cc(C)ccc2C)CC1 (stereo unspecified)	SIRT5 inh 16 (no result: Statin myotox sup)
CCNC(=O)Nc1ccc2c(c1)C(=O)N(C)[C@@H]1CC[C@H](CC(=O)NCc3ccccc3F)O[C@H]1CO2	DENV2 CPE rescue 70.6
NNC(=O)c1nn(-c2ccc(Cl)cc2)cc1O	Statin myotox sup 113
CCOc1ccc(-c2nc(CSCC(=O)NCc3ccco3)c(C)o2)cc1	Statin myotox sup 111 (no result: SIRT5 inh, DENV2 CPE rescue, S100A4 inh HTS)
O=C(C[C@H]1C[C@H]2c3cc(NC(=O)c4cccnc4)ccc3O[C@H]2[C@H](CO)O1)NC1CCCC1	none (no result: Statin myotox sup)
Cc1ccn2c(=O)nc(SCC(=O)OCc3ccccc3)nc2c1	none (no result: PGC1a acetyl inh, Statin myotox sup)
COc1ccccc1C(=O)Nc1ccc2c(c1)OCO2	Statin myotox sup 114 (no result: SIRT5 inh, DENV2 CPE rescue, S100A4 inh HTS)
C[C@H]1CN([C@@H](C)CO)C(=O)Cc2cc(NS(=O)(=O)c3ccccc3)ccc2O[C@H]1CN(C)C(=O)Nc1ccc(F)cc1	none
C[C@@H]1CN([C@H](C)CO)C(=O)c2cc(NS(=O)(=O)c3ccc(F)cc3)ccc2O[C@H]1CN(C)Cc1ccc(-c2ccccc2)cc1	DENV2 CPE rescue 30
CC(=O)Nc1scc(C)c1-c1nc2ccccc2s1	DENV2 CPE rescue 50 (no result: PGC1a acetyl inh, Statin myotox sup)
O=Nc1c(O)c2ccccc2c2ccccc12	PGC1a acetyl inh 45
COC(=O)c1ccc(NC(=S)NCCCn2ccnc2)cc1	SIRT5 inh 20.4 (no result: PGC1a acetyl inh)
O=C(NCC[C@@H]1CC[C@H](NC(=O)Nc2cc(F)ccc2F)[C@H](CO)O1)Nc1ccc(Cl)cc1	none
CCCNC(=O)N1[C@H](C#N)[C@H](c2ccc(-c3ccccc3F)cc2)[C@H]1CO	none
O=C(Nc1ccccc1F)NC1CCN(Cc2nnnn2Cc2ccc(F)cc2)CC1	none (no result: SIRT5 inh, PGC1a acetyl inh, DENV2 CPE rescue, S100A4 inh HTS)
O=c1c2cccnc2n(-c2ccccc2)n1Cc1ccc(Cl)cc1	PGC1a acetyl inh 101.0
C[C@@H]1CN([C@@H](C)CO)S(=O)(=O)c2ccc(C#CC(C)(C)O)cc2O[C@@H]1CN(C)Cc1ccc(-c2ccccc2)cc1	SIRT5 inh 19
COc1ccc(-c2cc(=O)oc3cc(OC(C)C(=O)NCCCn4ccnc4)ccc23)cc1 (stereo unspecified)	DENV2 CPE rescue inconclusive (no result: SIRT5 inh)
COc1ccc(CN(C)C[C@H]2OCCCC[C@@H](C)Oc3ccc(N(C)C)cc3C(=O)N([C@H](C)CO)C[C@H]2C)cc1	none (no result: DENV2 CPE rescue, S100A4 inh HTS)
CCSc1ncc(Cl)c(C(=O)Nc2ccccc2C)n1	SIRT5 inh 32.9
